Rows were chosen to be rich in hits. Some 1.8% of all compounds tested hit in one or more screens of this group.
CHRM5 antagonist: CHRM5 antagonism in calcium assay; P08912; CHO-hM5 cells, Fluo-8 calcium fluorescence, ACh EC80; inhibition, % at 3 µM; 360,000 compounds, 0.59% hits; AID 624040;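 active = inhibition above a per-plate cutoff, the mean of that plate's test compounds plus 3 SD, cut at about 27% in these data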;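 note: 0% = acetylcholine EC80 with DMSO and 100% = DMSO without agonist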
Target sequence (P08912 whole entry, looked up): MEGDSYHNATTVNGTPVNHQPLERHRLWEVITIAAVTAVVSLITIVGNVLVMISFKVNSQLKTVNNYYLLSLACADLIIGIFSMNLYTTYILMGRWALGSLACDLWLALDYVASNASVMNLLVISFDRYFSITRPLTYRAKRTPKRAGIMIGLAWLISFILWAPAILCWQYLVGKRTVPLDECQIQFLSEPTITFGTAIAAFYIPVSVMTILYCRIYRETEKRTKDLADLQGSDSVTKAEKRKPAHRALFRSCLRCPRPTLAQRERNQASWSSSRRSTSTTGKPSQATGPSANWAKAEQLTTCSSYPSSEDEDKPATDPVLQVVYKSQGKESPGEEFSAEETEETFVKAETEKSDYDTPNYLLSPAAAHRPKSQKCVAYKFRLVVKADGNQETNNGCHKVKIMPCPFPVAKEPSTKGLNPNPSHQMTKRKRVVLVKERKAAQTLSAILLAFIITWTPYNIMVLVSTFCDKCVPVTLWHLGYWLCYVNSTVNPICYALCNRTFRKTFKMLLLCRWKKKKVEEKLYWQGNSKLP
CHRM5 PAM: positive allosteric modulators of human muscarinic M5 receptor; P08912; CHO-K1 hM5, Fluo-8 calcium, ACh EC20 PAM; 0% = ACh EC20, 100% = ACh EC100; activation, % at 3 µM; 360,000 compounds, 0.3% hits; AID 624038;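 active = activation above the run cutoff, the mean activation of all test compounds plus 3 SD, cut at about 18% in these data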
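Assay system: CHO-K1 hM5 cells. Also added: acetylcholine at EC20 concentration, added after compound. Dosing: 3 µM, single dose. Times: compound preincubation 140 s before EC20 acetylcholine addition. Signal: Fluo-8 calcium fluorescence. Measure: % activation relative to EC20 and EC100 ACh responses. Repeats: singlicate, one well per test compound.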
CHRM4 agonist: agonists of human muscarinic M4 receptor (CHRM4); CHO-K1 hM4/Gqi5, Fluo-8 calcium fluorescence; vehicle 0%, full acetylcholine response 100%; activation, % at 3 µM; 360,000 compounds, 0.14% hits;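 active = activation above the run mean over all test wells plus 3 SD, cut at about 32% in these data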;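 note: peak over basal fluorescence ratio per well then scaled between controls; 0% = DMSO wells and 100% = acetylcholine at EC100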
M5 ag: CHRM5 agonism in calcium assay; 360,000 compounds, 0.19% hits; P08912; CHO-K1 hM5 cells, Fluo-8 calcium fluorescence; 0% DMSO wells, 100% maximal acetylcholine response; activation, % at 3 µM;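 active = activation above the run's mean over test compounds plus 3 SD, cut at about 23% in these data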;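 note: signal is peak over basal fluorescence ratio across the kinetic read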
M4 PAM: CHRM4 positive allosteric modulation; 360,000 compounds, 0.4% hits; activation, % at 3 µM; AID 624126; CHO-K1 hM4/Gqi5, Fluo-8 calcium fluorescence, ACh EC20; 0% = ACh EC20, 100% = maximal ACh;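 active = activation above its plate's cutoff, the mean activation of sample wells plus 3 SD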
CHRM4 antagonist: antagonists of human muscarinic M4 receptor (CHRM4). P08173. CHO-hM4 cells, ACh EC80, Fluo-8 calcium fluorescence. 360,000 compounds, 0.73% hits. inhibition, % at 3 µM;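 active = inhibition above its plate's cutoff, the mean inhibition of sample wells plus 3 SD, cut at about 27% in these data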;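 note: 0% = acetylcholine EC80 with DMSO and 100% = DMSO without agonist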
* marks the source's active call; other numbers are inactive results; ! = not confirmed by another sample.

SMILES | CHRM5 antagonist | CHRM5 PAM | CHRM4 agonist | M5 ag | M4 PAM | CHRM4 antagonist
Cc1cc(C(c2ccc(O)cc2)c2cc(C)c(O)cc2C)c(C)cc1O | 7 | -1 | 30 | 37* | -7 | 8
Cc1cccc(C)c1NC(=O)CNC(=O)CNC(=O)c1ccc2c(c1)OCO2 | 8 | -1 | 0 | 4 | 23* | -11
CC(C)(C)n1nnnc1C(c1cccc(C#N)c1)N1CCCCCC1 (centres undefined) | 9 | 26* | 0 | 3 | 14 | -4
CNC(=S)Nn1cnc2ccccc21 | -15 | 22* | 0 | 3 | 8 | -1
CSc1ccc2c(c1)C(N1CCN(C)CC1)Cc1ccccc1S2 (centres undefined) | 70* | -18 | 25 | 4 | -18 | 55*
CN(C)S(=O)(=O)c1cccc(NC(=O)c2ccccc2OCc2ccc(F)cc2)c1 | 5 | -4 | 11 | 2 | -8 | -27
Cc1ccc(COc2coc(CN3CCN(C(=O)c4ccco4)CC3)cc2=O)cc1 | 5 | 3 | 1 | 0 | 13 | -8
Cc1ccccc1CSc1nnc(-c2ccncc2)o1 | 2 | -4 | 1 | -2 | -1 | 1
COc1cc(C=O)ccc1OC(=O)c1cccnc1 | 30* | -14 | 1 | -2 | 0 | -8
O=C(NC1CC2CCC(C1)N2Cc1ccccc1)c1ccccc1Cl (centres undefined) | 9 | -1 | 1 | -14 | -2 | 11
CCc1nc2ccccc2c(C(=O)OCC(=O)Nc2cccc(S(=O)(=O)N3CCOCC3)c2)c1C | 11 | -18 | 11 | 4 | -19 | 30*
CC1(C(=O)OCC(=O)Nc2ccc(C(N)=O)cc2)CC1(Cl)Cl (centres undefined) | 1 | 8 | 0 | -2 | 8 | -12
COc1ccc(N2C(=O)CSC2c2ccc(F)c(F)c2)cc1 (centres undefined) | 4 | -7 | 1 | -9 | -9 | 12
CS(=O)(=O)N(CC(=O)N1CCCCCC1)c1ccccc1 | 8 | 0 | 1 | -7 | -3 | 10
COc1cccc(CNC(=O)C(=O)N2CCC3(CC2)OCCN3S(=O)(=O)c2ccc(C)cc2)c1 | 5 | -5 | 7 | 1 | 3 | -5
O=C(Nc1ccccc1N1CCOCC1)c1ccccc1NS(=O)(=O)c1ccc(F)cc1 | 6 | -14 | 4 | 1 | 3 | -5
O=C(CNC(=O)c1nc[nH]c1C(=O)NCC(=O)OCc1ccccc1)OCc1ccccc1 | 21 | -26 | 22 | 6 | -8 | 17
CCN(CC)c1ccc(C=C2C(=O)OC3(CCCCC3)OC2=O)cc1 | 10 | -2 | 0 | -3 | 9 | -3
COc1ccc(S(=O)(=O)N2CCC(C(=O)N3CCc4ccccc4C3)CC2)cc1 | -8 | -2 | 4 | 1 | 18 | -2
CCCCN1C(=O)C(C(=O)OCC)CC2=C1CCCC2=O (centres undefined) | -9 | 5 | 2 | -1 | 5 | -17
CCC(C)Sc1cc(-c2nc3ccccn3c2NC2CCCCC2)ccc1OC (centres undefined) | 14 | -19 | 5 | -5 | -9 | 55*!
CCn1c(SCCN2CCCCC2)nnc1-c1ccc(S(=O)(=O)N2CCOCC2)cc1 | 12 | -2 | 0 | -17 | -17 | 33*
O=C(Cc1nnc(NC(=O)c2cccc([N+](=O)[O-])c2)s1)NCc1ccccc1 | 15 | -4 | 1 | -4 | 4 | 2
CC(=O)c1cccc(NC(=O)C2(C)Cc3c(-c4ccccc4)ccnc3O2)c1 (centres undefined) | -4 | 2 | 6 | 0 | 0 | -8
COc1ccc(CC(=O)Nc2nnc(CC(C)C)s2)cc1S(=O)(=O)N1CCOCC1 | 1 | -1 | 0 | 0 | -1 | 6
COc1ccc(NC(=O)CN(C)C(=O)CCC2CCCC2)cc1 | 30* | -8 | 1 | -1 | 1 | -3
CC(=O)Nc1ccc(/C=N/NC(=O)CNC(=O)c2ccccc2)cc1 | 1 | 3 | 0 | 0 | -4 | 2
COc1ccc(/C=N/N(C)C2=NCCN2)c(OC)c1OC | 0 | 7 | 0 | -3 | 2 | 4

Source: PubChem (The Scripps Research Institute Molecular Screening Center)
